The source of these data is ChEMBL document CHEMBL1131232, “New azole antifungals. 3. Synthesis and antifungal activity of 3-substituted-4(3H)-quinazolinones” (J Med Chem, 1998).

What is called MIC is the lowest concentration that inhibits growth of the organism. For orientation: half-life means the time needed for the level to fall by half in the phase considered. Low values mean fast loss, high ones slow loss.

Series [1] relates to Mus musculus. Description: In vivo antifungal activity against murine candidosis model after peroral administration with 1 mg/Kg at various time intervals. (percent protection for 100% mortality with untreated group). It is filed as functional. In a few lines:
(§1)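 Groups of 10 male mice were infected iv with 0.2 mL of C. albicans at 2 to 8×10^7 cfu/mL. Drug was given orally as a suspension in 1% Tween + 0.2% carboxymethylcellulose at 1, 4 and 24 h post-infection; controls got vehicle only. Survival was scored on days 3, 5, 7 and 9. Read-out was % survival on the day all untreated controls died, or on the day all mice given fluconazole at the same dose died.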

A short description of series [2]: In vitro antifungal activity against 6 filamentous fungi. In kind it is functional. The gist of the method: (§2)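 Agar dilution on Kimmig's agar with 0.5% glycerol, using ATCC strains or clinical isolates. Drug stocks were 800 μg/mL in 50% ethanol, tested as 2-fold dilutions from 80 to 0.03 μg/mL. Inocula were 10⁵ cfu/mL. […] Geometric means took >80 as 160 and ≤0.03 as 0.03.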

In series [3] the test system is Candida albicans. Description: In vivo antifungal activity against murine candidosis model after peroral administration with 1 mg/kg at various time intervals. (percent protection for 100% mortality with fluconazole-treated group.). It is filed as functional. The settings on record: route oral. The gist of the method: as §1
A short description of series [4]: In vitro for antifungal activity against 10 yeasts. It is filed as functional. The gist of the method:
as §2

The test system of series [5] is Mus musculus. Description: The compound was tested in vivo for anti-candida activity in mice model 2(dose: 5 mg/kg, untreated group). It is filed as functional.
For series [6], the system named is Oryctolagus cuniculus. Description: In vivo antifungal activity against systemic candidosis in rabbit lung at a dose of 2.5 mg/kg, qd, po. It is filed as functional. In a few lines:
(§3)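 Male New Zealand rabbits, 10 per group, were infected iv with C. albicans at 1.2×10^7 cfu/kg. Oral dosing in 1% Tween 80 + 0.2% CMC began 4 h post-infection and continued qd for 6 more days; controls received vehicle. On day 7, kidney and lung homogenates in saline (1 mL/g) were plated on Sabouraud agar (37 °C, 7 days); read-out was log cfu/g wet tissue.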

The test system of series [7] is Mus musculus. The series is described as follows: The compound was tested in vivo for anti-candida activity in mice model 2(dose :5 mg/kg,fluconazole-treated group). It is filed as functional.
Series [8] relates to Rattus norvegicus. The series is described as follows: In vivo activity against disseminated aspergillosis (liver) in immunocompromized rat model at a dose of 5 mg/kg, bid, po. In kind it is functional. The gist of the method:
(§4)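 Male Sprague–Dawley rats, 10 per group, were immunosuppressed with dexamethasone 21-acetate 1 mg/kg/day po from 4 days before iv infection. Oral dosing in 1% Tween 80 + 0.2% CMC was given 1 and 8 h post-infection, then bid for 6 more days. Vehicle controls were dosed po bid. On day 7, liver homogenate was plated on Sabouraud agar (37 °C, 7 days) and log cfu/g recorded.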

The test system of series [9] is Oryctolagus cuniculus. Description: In vivo antifungal activity against systemic candidosis in rabbit kidney at a dose of 0.5 mg/kg, qd, po. It is filed as functional. The gist of the method: as §3
The test system of series [10] is Rattus norvegicus. Description: In vivo activity against disseminated aspergillosis (liver) in immunocompromized rat model at a dose of 25 mg/kg, bid, po. In kind it is functional. In a few lines: as §4
Series [11] deals with Mus musculus. The series is described as follows: The compound was tested in vivo for anti-candida activity in mice model 1(dose: 0.5 mg/kg, untreated group). It is filed as functional.
The subject of series [12] is Oryctolagus cuniculus. Description: In vivo antifungal activity against systemic candidosis in rabbit kidney at a dose of 2.5 mg/kg, qd, po. In kind it is functional. In a few lines: as §3
The nature of series [13]: Half-life in rats after iv administration. In kind it is ADME, organism-based. The settings on record: rat, in vivo.
The test system of series [14] is Mus musculus. The series is described as follows: The compound was tested in vivo for anti-candida activity in mice model 1 (dose :0.5 mg/kg,fluconazole-treated group). It is filed as functional.
The subject of series [15] is Oryctolagus cuniculus. Description: In vivo antifungal activity against systemic candidosis in rabbit lung at a dose of 12.5 mg/kg, qd, po. In kind it is functional. In a few lines: (§5)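 Groups of 10 male New Zealand rabbits were infected iv with C. albicans (1.2×10^7 cfu/kg). Drug was given orally as a suspension in 1% Tween 80 + 0.2% carboxymethylcellulose 4 h post-infection, then qd for 6 more days; controls got vehicle. On day 7, kidney or lung was homogenized in saline and plated on Sabouraud agar (37 °C, 7 days). Read-out was log cfu/g wet tissue.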

In series [16] the test system is Rattus norvegicus. The series is described as follows: In vivo activity against disseminated aspergillosis (liver) in immunocompromized rat model at a dose of 50 mg/kg, bid, po. In kind it is functional. The gist of the method: as §4
Series [17] deals with Candida albicans. Description: (§6) In vivo antifungal activity against murine candidosis model after peroral administration with 0.5 mg/kg at various time intervals. (percent protection for 100% mortality with untreated group). It is filed as functional. The settings on record: route oral. The gist of the method:
as §1

The test system of series [18] is Oryctolagus cuniculus. The series is described as follows: In vivo antifungal activity against systemic candidosis in rabbit lung at a dose of 0.5 mg/kg, qd, po. It is filed as functional. The gist of the method: as §3
The subject of series [19] is Oryctolagus cuniculus. Description: In vivo antifungal activity against systemic candidosis in rabbit kidney at a dose of 12.5 mg/kg, qd, po. It is filed as functional. In a few lines:
as §5

Series [20] concerns Candida albicans. Description: The compound was tested in vitro for antifungal activity against Candida albicans. In kind it is functional. The gist of the method:
as §2

Series [21] relates to Rattus norvegicus. Description: In vivo activity against disseminated aspergillosis (liver) in immunocompromized rat model at a dose of 1 mg/kg, bid, po. It is filed as functional. The gist of the method: as §4
For series [22], the system named is Candida albicans. Description: In vivo antifungal activity against murine candidosis model after peroral administration with 1 mg/kg at various time intervals. (percent protection for 100% mortality with untreated group). It is filed as functional. The settings on record: route oral. The gist of the method:
as §1

Series [23] deals with Mus musculus. The series is described as follows: In vivo antifungal activity against murine candidosis model after peroral administration with 0.5 mg/Kg at various time intervals. (percent protection for 100% mortality with fluconazole-treated group.). In kind it is functional. In a few lines: as §1
In series [24] the test system is Mus musculus. Described as §6. In kind it is functional. The settings on record: route oral. In a few lines: as §1
For series [25], the system named is Mus musculus. Description: In vivo antifungal activity against murine candidosis model after peroral administration with 0.5 mg/kg at various time intervals. (percent protection for 100% mortality with fluconazole-treated group.). It is filed as functional. The settings on record: route oral. In a few lines:
as §1

Values after ≈ are worked out from the molar mass of the structure shown. Where only a bound is given, the exact number is not on record here.

Turning to `C[C@@H](n1cnc2cc(N(C)C)ccc2c1=O)[C@](O)(Cn1cncn1)c1ccc(F)cc1F`, the Protection in series [1] and in series [3] was 0% in each case. In addition, the values for the minimal inhibitory concentration (MIC) in [2] (read-out: MIC) and in [4] (read-out: MIC) were 71 µg/mL (≈ 161 µM) and 1.3 µg/mL (≈ 2.95 µM), respectively.

As to `C[C@@H](n1cnc2cc(Cl)ccc2c1=O)[C@](O)(Cn1cncn1)c1ccc(F)cc1F` (stereo in doubt; 20) [ALBACONAZOLE], the Protection is given as 90% in [5]; 0% in series [7]; 0% in series [11]; 0% in [14]; 0% in series [17]; 0% in series [3]. The same molecule yielded a Protection in series [22] of 0%. Also, the Log cfu/g is given as 0.12 in series [6]; 1.22 in series [8]; 0.68 in [9]; 0.48 in series [10]; 0.3 in [12]; 0 in series [15]. The Log cfu/g worked out at 0 in [16], 0.39 in series [18], 0.35 in [19] and 1.59 in series [21]. The MIC is 0.7 µg/mL (≈ 1.62 µM) in series [2], < 0.03 µg/mL in [20] and 0.3 µg/mL (≈ 0.695 µM) in series [4]. In [13], this molecule gave a half-life of 2.9 h.

Consider `C[C@@H](n1cnc2cc(Br)ccc2c1=O)[C@](O)(Cn1cncn1)c1ccc(F)cc1F`, for which the MIC in [2] (read-out: MIC) is 0.8 µg/mL (≈ 1.68 µM); in [20] it was < 0.03 µg/mL; in series [4] (read-out: MIC), 0.4 µg/mL (≈ 0.84 µM). Besides, the figures for the Protection in series [3], in series [22] and in series [23] were 0%, 30% and 0%, respectively.

For the molecule `CCC(CC)n1ncn(-c2ccc(N3CCN(c4ccc5c(=O)n([C@H](C)[C@](O)(Cn6cncn6)c6ccc(F)cc6F)cnc5c4)CC3)cc2)c1=O`, the minimum inhibitory concentration (MIC) in series [2] (read-out: MIC) was > 80 µg/mL; in [4] (read-out: MIC), 2.3 µg/mL (≈ 3.24 µM). For the same molecule, the values for the Protection in series [24] and in [25] were 20% and 0%, respectively.
